The source made the active and inactive calls. The calls are words filed in the database; no cut-off is given here.
target: Putative P2Y purinoceptor 10 (Mus musculus) (UniProt Q8BFU7); test: Agonist activity at mouse P2Y10 receptor expressed in McA-RH7777 cells assessed as actin stress fiber formation at 1 uM after 30 mins by confocal microscopy; format: cell-based
Summary of the method: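 McA-RH7777 cells stably expressing mouse P2Y10, or mock retrovirus-infected, were grown on collagen I and serum-starved 1 h. They were stimulated with 1 μM compound in serum-free DMEM containing 0.01% fatty-acid-free BSA. […] F-actin fibers were imaged by confocal microscopy.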

Sequence of Putative P2Y purinoceptor 10 (Mus musculus) (Q8BFU7 whole entry): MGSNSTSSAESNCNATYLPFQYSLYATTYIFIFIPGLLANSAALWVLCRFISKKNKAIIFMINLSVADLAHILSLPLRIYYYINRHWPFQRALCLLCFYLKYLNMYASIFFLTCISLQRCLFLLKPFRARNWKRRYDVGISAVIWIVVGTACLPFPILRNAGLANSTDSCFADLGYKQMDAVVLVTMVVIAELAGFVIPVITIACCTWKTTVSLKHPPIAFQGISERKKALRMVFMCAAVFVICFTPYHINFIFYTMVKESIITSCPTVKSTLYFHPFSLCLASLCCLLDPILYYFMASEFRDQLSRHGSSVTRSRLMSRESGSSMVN

Row | Activity | Structure (SMILES)
1 | Active | CCCCCCCCCCCOc1ccccc1CCC(=O)OCC(F)(F)COP(=O)(O)OC[C@H](N)C(=O)O
2 | Active | CCCCCCCCCCCOc1ccccc1CCC(=O)OCCCOP(=O)(O)OC[C@H](N)C(=O)O
3 | inactive | CCCCCCCCCCCOc1cccc(CCC(=O)NC[C@@H](O)COP(=O)(O)O[C@@H](C)[C@H](N)C(=O)O)c1

Row | Structure (SMILES) | Activity
4 | CCCCCCCC/C=C\CCCCCCCC(=O)OC[C@@H](O)COP(=O)(O)OC[C@H](N)C(=O)O | Active
